The target in test [1] is T1, Toll-like receptor 8 (Homo sapiens) (UniProt Q9NR97).
T1 sequence (whole entry): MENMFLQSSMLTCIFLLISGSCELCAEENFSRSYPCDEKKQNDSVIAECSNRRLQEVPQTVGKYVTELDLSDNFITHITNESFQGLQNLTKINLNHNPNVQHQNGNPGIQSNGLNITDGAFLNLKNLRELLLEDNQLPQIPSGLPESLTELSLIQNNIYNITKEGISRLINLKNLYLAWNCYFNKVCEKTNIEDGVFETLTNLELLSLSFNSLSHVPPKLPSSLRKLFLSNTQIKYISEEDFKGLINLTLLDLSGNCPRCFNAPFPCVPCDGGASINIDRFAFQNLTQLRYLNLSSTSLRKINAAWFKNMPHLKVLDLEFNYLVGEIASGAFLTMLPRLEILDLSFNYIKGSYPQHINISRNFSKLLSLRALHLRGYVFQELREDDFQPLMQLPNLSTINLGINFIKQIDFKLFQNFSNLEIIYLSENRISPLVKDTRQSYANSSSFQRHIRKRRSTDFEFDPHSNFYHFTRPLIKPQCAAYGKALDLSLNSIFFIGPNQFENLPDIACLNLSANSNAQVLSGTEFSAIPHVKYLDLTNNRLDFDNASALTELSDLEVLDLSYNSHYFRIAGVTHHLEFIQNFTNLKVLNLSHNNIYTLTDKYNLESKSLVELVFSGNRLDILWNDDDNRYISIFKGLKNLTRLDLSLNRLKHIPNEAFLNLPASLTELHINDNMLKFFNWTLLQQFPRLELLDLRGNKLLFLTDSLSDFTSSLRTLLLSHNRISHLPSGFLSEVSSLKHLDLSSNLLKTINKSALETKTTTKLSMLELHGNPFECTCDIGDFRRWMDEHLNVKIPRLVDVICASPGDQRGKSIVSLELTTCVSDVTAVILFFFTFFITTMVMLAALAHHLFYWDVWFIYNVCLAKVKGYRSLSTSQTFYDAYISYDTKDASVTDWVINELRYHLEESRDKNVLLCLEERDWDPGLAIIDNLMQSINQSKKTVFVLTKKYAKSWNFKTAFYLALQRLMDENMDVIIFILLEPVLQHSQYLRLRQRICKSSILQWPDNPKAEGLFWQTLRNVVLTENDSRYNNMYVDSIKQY
Description: Inhibition of human TLR8 expressed in HEK293 cells assessed as reduction in R848-induced NFkappaB production at 5 to 20 uM incubated for 16 hrs by quanti-blue SEAP assay. It is filed as cell-based. The method in brief:
(§1)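 Selectivity panel in stably transfected HEK 293-Blue cells, each overexpressing one human TLR with an inducible SEAP reporter. Agonists: Pam3CSK4 (TLR1/2), Pam2CSK4 (TLR2/6), poly(I:C) (TLR3), LPS (TLR4), R848 (TLR7/8), ODN 2006 (TLR9). Cells were exposed to compound for 16 h. Activity = (raw − untreated)/(ligand + solvent − untreated), with ligand + solvent set as 100%.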

Test [2] concerns the target T2, Toll-like receptor 7 (Homo sapiens) (UniProt Q9NYK1).
T2 sequence (whole entry): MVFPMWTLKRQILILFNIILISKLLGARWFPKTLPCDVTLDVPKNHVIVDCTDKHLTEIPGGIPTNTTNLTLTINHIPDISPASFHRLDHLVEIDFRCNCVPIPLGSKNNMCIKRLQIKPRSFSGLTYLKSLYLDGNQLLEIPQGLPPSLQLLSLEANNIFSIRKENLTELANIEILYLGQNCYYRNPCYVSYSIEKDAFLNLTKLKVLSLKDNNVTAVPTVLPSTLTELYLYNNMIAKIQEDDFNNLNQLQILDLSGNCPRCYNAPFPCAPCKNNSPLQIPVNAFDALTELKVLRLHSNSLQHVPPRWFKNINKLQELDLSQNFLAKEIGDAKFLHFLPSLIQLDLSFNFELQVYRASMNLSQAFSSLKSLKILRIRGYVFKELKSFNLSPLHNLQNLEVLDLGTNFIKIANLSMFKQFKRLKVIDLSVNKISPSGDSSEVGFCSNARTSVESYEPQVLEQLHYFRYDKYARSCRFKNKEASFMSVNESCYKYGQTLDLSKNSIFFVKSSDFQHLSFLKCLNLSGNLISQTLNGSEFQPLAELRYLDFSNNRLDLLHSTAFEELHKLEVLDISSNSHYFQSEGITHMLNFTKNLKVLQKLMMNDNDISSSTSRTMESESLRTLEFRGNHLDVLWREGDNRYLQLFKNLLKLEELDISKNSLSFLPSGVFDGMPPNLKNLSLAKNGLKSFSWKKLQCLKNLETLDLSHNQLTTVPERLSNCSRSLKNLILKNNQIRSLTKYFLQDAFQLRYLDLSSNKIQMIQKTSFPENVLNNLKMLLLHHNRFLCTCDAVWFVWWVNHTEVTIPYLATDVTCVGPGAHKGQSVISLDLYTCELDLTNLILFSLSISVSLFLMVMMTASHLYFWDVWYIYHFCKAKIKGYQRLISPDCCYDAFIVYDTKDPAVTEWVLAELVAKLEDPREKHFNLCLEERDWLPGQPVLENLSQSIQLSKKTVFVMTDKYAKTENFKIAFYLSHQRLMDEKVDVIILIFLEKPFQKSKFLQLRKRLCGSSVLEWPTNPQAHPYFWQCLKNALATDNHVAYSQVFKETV
The test can be described thus: Inhibition of human TLR7 expressed in HEK293 cells assessed as reduction in resiquimod-induced NFkappaB production at 0.5 uM incubated for 16 hrs by quanti-blue SEAP assay. It is filed as cell-based. The method in brief: as §1

Test [3] has as its target T1, Toll-like receptor 8 (Homo sapiens). The test can be described thus: Inhibition of human TLR8 expressed in HEK293 cells assessed as reduction in R848-induced NFkappaB production at 0.5 uM incubated for 16 hrs by quanti-blue SEAP assay. The test is classed as cell-based.
Test [4] deals with Toll-like receptor 7 (Mus musculus) (UniProt P58681). The test can be described thus: Inhibition of endogenous mouse TLR7 in mouse RAW264.7 cells assessed as resiquimod-induced NO production at > 5 uM incubated for 18 to 24 hrs.
Sequence of Toll-like receptor 7 (Mus musculus) (P58681 whole entry, looked up): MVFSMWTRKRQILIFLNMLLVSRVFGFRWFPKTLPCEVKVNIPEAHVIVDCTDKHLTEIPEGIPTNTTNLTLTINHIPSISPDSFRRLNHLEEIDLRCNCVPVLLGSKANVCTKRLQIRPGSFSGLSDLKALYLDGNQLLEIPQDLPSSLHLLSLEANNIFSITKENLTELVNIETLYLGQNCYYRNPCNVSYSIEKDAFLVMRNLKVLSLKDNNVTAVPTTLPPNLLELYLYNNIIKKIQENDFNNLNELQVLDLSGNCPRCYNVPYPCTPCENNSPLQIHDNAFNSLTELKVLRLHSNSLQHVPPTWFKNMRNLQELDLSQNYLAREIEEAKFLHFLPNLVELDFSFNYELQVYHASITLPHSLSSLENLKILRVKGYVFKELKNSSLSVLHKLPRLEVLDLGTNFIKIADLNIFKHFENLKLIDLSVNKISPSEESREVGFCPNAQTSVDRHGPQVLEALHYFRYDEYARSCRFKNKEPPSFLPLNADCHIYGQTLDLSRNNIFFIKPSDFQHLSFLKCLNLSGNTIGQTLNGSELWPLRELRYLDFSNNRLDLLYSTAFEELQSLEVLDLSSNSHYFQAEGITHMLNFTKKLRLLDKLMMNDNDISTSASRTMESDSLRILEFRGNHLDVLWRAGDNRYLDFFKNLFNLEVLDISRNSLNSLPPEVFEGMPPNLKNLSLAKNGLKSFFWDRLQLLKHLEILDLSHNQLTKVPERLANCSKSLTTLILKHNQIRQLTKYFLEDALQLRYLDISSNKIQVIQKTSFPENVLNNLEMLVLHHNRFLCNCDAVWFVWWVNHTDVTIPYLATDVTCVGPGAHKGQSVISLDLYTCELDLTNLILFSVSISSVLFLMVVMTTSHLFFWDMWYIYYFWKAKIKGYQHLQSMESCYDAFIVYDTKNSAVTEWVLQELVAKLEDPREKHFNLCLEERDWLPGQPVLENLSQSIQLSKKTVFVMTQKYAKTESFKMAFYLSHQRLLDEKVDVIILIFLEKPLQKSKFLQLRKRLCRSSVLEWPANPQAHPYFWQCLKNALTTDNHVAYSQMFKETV
Test [5] addresses T3, Toll-like receptor 8 (Homo sapiens, UniProt Q9NR97).
T3 sequence (Q9NR97 whole entry): T1 sequence (whole entry)
Description: Inhibition of human TLR8 expressed in HEK293 cells assessed as reduction in ssRNA-induced NFkappaB production incubated for 16 hrs by quanti-blue SEAP assay. It is filed as cell-based. Summed up: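 HEK 293 hTLR8 SEAP reporter cells were stimulated with ssRNA (ssRNA-Lyo-40) and incubated with compound for 16 h. Data were normalized as (raw − untreated)/(ligand + solvent − untreated), with ligand + solvent set as 100%. Mean ± s.d., n = 3 independent experiments.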

For test [6], the target named is Toll-like receptor 4 (Homo sapiens) (UniProt O00206). The test can be described thus: Inhibition of human TLR4 expressed in HEK293 cells assessed as reduction in LPS-induced NFkappaB production at 1.5 to 5 uM incubated for 16 hrs by quanti-blue SEAP assay. It is filed as cell-based. Summed up:
as §1

The target of test [7] is Toll-like receptor 3 (Homo sapiens) (UniProt O15455). Description: Inhibition of human TLR3 expressed in HEK293 cells assessed as reduction in poly(I:C)-induced NFkappaB production at 1.5 to 5 uM incubated for 16 hrs by quanti-blue SEAP assay. The test is classed as cell-based. The method in brief: as §1
Sequence of Toll-like receptor 3 (Homo sapiens) (O15455 whole entry): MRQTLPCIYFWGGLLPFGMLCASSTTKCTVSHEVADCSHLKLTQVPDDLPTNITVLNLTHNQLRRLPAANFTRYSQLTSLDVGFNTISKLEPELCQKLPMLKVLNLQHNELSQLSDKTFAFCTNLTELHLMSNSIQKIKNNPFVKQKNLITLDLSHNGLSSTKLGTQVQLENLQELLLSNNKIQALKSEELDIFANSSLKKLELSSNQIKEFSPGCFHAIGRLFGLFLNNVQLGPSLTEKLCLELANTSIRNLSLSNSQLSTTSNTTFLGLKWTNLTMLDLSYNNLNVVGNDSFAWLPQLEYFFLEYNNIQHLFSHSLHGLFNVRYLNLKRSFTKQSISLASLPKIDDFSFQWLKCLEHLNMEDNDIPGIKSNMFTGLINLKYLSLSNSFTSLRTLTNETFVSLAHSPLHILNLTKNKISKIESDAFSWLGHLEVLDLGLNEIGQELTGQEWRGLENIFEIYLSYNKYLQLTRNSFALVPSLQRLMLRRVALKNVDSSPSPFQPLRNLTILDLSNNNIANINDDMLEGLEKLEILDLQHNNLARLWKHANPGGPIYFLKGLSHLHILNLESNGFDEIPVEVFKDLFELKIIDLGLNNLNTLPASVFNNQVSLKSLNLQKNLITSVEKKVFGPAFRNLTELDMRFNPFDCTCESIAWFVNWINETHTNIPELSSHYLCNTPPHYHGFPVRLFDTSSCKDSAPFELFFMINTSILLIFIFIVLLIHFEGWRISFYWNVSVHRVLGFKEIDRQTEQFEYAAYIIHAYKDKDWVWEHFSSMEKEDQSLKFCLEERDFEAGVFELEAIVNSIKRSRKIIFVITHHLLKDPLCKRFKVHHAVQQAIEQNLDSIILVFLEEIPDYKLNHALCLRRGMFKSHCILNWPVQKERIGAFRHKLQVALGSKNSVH

The source made the active and inactive calls. No cut-off for these calls is given here.

Sequence of Toll-like receptor 4 (Homo sapiens) (O00206 whole entry): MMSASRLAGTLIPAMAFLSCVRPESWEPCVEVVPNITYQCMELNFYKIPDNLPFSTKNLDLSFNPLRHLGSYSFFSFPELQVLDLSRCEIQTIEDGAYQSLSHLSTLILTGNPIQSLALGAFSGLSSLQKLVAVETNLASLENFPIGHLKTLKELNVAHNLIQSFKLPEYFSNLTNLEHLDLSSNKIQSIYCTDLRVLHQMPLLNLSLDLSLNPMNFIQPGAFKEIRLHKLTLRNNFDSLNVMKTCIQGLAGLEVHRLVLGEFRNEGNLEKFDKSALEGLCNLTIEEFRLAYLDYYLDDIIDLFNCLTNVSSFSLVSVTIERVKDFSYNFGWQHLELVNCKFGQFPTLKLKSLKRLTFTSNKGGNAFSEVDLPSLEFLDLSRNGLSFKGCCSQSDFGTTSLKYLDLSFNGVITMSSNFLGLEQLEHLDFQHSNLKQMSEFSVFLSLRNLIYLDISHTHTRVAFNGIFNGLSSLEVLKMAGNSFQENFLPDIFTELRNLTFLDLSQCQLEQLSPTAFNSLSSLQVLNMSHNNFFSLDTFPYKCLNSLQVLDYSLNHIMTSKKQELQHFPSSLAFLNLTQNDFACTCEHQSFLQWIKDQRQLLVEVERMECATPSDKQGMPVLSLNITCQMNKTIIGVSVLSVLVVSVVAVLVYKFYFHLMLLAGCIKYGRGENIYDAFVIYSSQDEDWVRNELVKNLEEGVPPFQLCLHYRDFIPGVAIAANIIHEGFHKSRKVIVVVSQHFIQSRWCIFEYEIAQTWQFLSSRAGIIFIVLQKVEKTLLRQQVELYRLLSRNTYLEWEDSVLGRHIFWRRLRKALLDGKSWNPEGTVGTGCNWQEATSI

Regarding `O=C(Nc1ccc(Oc2cc(C(F)(F)F)cc(C(F)(F)F)c2)cc1)c1c(F)cccc1I`, the inhibition entry in test [1] and in test [4] was “Active” each time. The inhibition entry in test [2] and in test [3] was “inactive” throughout.

As for `O=[N+]([O-])c1c(I)cccc1Oc1ccc(-c2nnco2)cc1`, the IC50 in test [5] was 620 nM. For the same molecule, in test [4], the inhibition result is “Active”.

Consider `O=C(Nc1ccc(Oc2cc(C(F)(F)F)cc(C(F)(F)F)c2)cc1)c1c(F)cccc1Cl`, for which the inhibition result in test [6] and in test [7] was “inactive” throughout.

Take `O=C(Nc1ccc(Oc2cncc(C(F)(F)F)c2)cc1)c1c(F)cccc1Cl`: in test [1], the inhibition entry is “Active”. For the same molecule, the inhibition result in test [2] and in test [3] was “inactive” throughout.

Source of the values: ChEMBL document CHEMBL4354819, “Discovery of Novel Small Molecule Dual Inhibitors Targeting Toll-Like Receptors 7 and 8” (J Med Chem, 2019).
